ChEMBL document CHEMBL1152134, “Synthetic chalcones as efficient inhibitors of Mycobacterium tuberculosis protein tyrosine phosphatase PtpA” (Bioorg Med Chem Lett, 2008)
pIC50: −log10 of the molar value.

Assays:
[1] = biological target: T1, Low molecular weight protein-tyrosine phosphatase A (Mycobacterium tuberculosis) (UniProt P9WIA1); test: Inhibition of Mycobacterium tuberculosis recombinant protein tyrosine phosphatase assessed as enzyme activity at 25 uM; set-up: scale not given: the % may be the effect or the level left
T1 sequence (whole entry): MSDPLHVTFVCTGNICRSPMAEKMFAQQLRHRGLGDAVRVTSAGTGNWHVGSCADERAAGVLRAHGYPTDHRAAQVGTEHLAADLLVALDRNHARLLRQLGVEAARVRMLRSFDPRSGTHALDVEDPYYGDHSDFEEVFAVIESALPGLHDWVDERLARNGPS
Outline: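 His-tagged recombinant M. tuberculosis PtpA expressed from pET28a. Compound diluted in 25 mM bis-Tris–HCl pH 8.0, 20 mM imidazole pH 7.0, 40 mM DTT and 40 mM pNPP substrate; enzyme added to start. Incubated 20 min at 37 °C, absorbance at 410 nm read every 2 min. Controls: no enzyme; enzyme with DMSO. Percent activity averaged from two experiments in triplicate.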

[2] = biological target: T2, Low molecular weight protein-tyrosine phosphatase A (Mycobacterium tuberculosis, UniProt P9WIA1); test: Inhibition of Mycobacterium tuberculosis recombinant protein tyrosine phosphatase
T2 sequence (P9WIA1 whole entry): T1 sequence (whole entry)

SMILES	Activity [1] [%]	pIC50 [2]
COc1cc(OC)c(C(=O)/C=C/c2cccc(Cl)c2)c(OC)c1	98	–
O=C(/C=C/c1cccc2ccccc12)c1cccc(O)c1	79.5	–
O=C(/C=C/c1ccc2c(c1)OCO2)c1ccc([N+](=O)[O-])cc1	80.5	–
COc1cc(O)c(C(=O)/C=C/c2cccc(Cl)c2)c(OC)c1	87	–
O=C(/C=C/c1ccc2c(c1)OCO2)c1cccc([N+](=O)[O-])c1	74	–
COC1C=C(C(=O)/C=C/c2ccc3ccccc3c2)C=CC1O (centres undefined)	61	–
O=C(/C=C/c1ccc2ccccc2c1)c1ccccc1O	74.6	–
COc1ccc(C(=O)/C=C/c2cccc3ccccc23)c(OC)c1	80	–
COc1ccc(OC)c(C(=O)/C=C/c2ccc3c(c2)OCO3)c1	91.3	–
COc1ccc(C(=O)/C=C/c2ccc3ccccc3c2)cc1OC	31.5	4.64
COc1cc(O)c(C(=O)/C=C/c2cccc3ccccc23)c(OC)c1	84.4	–
O=C(/C=C/c1cccc2ccccc12)c1ccccc1O	24	4.29
COc1cc(OC)c(C(=O)/C=C/c2ccc(Cl)c(Cl)c2)c(OC)c1	99	–
O=C(/C=C/c1cccc2ccccc12)c1ccc([N+](=O)[O-])cc1	82	–
O=C(/C=C/c1ccc2ccccc2c1)c1ccc(Br)cc1	89.2	–
COc1cc(C(=O)/C=C/c2ccc3ccccc3c2)cc(OC)c1OC	109	–
COc1cc(C(=O)/C=C/c2cccc3ccccc23)cc(OC)c1OC	102	–
O=C(/C=C/c1ccc2ccccc2c1)c1ccc([N+](=O)[O-])cc1	89	–

SMILES	Activity [1] [%]	pIC50 [2]
COc1ccc(C(=O)/C=C/c2ccc3c(c2)OCO3)cc1OC	99	–
O=C(/C=C/c1ccc2c(c1)OCO2)c1ccccc1O	103	–
O=C(/C=C/c1ccc2c(c1)OCO2)c1ccccc1	103	–
O=C(/C=C/c1cccc2ccccc12)c1cccc([N+](=O)[O-])c1	88	–
O=C(/C=C/c1ccc2ccccc2c1)c1cccc([N+](=O)[O-])c1	84	–
COc1ccc(C(=O)/C=C/c2cccc3ccccc23)cc1	82.4	–
COc1cc(C(=O)/C=C/c2ccc3c(c2)OCO3)cc(OC)c1OC	82.4	–
COc1cc(OC)c(C(=O)/C=C/c2cccc([N+](=O)[O-])c2)c(OC)c1	100	–
O=C(/C=C/c1ccc2c(c1)OCO2)c1ccc(Br)cc1	86	–
COc1cc(C(=O)/C=C/c2ccc3c(c2)OCO3)ccc1O	80	–
COc1ccc(C(=O)/C=C/c2ccc3c(c2)OCO3)cc1	94	–
COc1ccc(OC)c(C(=O)/C=C/c2ccc3ccccc3c2)c1	42.5	5.08
O=C(/C=C/c1cccc2ccccc12)c1ccc(Br)cc1	75	–
COc1ccc(OC)c(C(=O)/C=C/c2cccc3ccccc23)c1	54	4.40
COc1cc(OC)c(C(=O)/C=C/c2ccc3ccccc3c2)c(OC)c1	104	–
COc1cc(O)c(C(=O)/C=C/c2cccc([N+](=O)[O-])c2)c(OC)c1	92	–
O=C(/C=C/c1cccc2ccccc12)c1ccccc1	62.7	–
